In ChEMBL document CHEMBL4400518, “Synthesis, antimicrobial and cytotoxic activities, and molecular docking studies of N-arylsulfonylindoles containing an aminoguanidine, a semicarbazide, and a thiosemicarbazide moiety” (Eur J Med Chem, 2019):
In brackets after ≈: the same amount, converted by molar mass.

How the values were obtained:
Pseudomonas aeruginosa [1] = test: Antibacterial activity against multidrug-resistant Pseudomonas aeruginosa ATCC BAA-2111 measured after 24 hrs by ELISA; type: functional; settings: ATCC BAA-2111, 24 h
Procedure, shortened: (§1)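 Broth serial dilution MIC. Mid-log bacteria in Mueller-Hinton or Tryptone Soya broth, diluted 1000-fold and inoculated at 10^5 CFU/mL. Compounds from DMSO stock, final DMSO ≤0.05%. Incubated 24 h at 37 °C; growth read as absorbance at 630 nm. MIC is the lowest concentration giving complete growth inhibition. Three independent experiments.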

Bacillus subtilis = test: Antibacterial activity against Bacillus subtilis CMCC 63501 measured after 24 hrs by ELISA; type: functional; settings: CMCC 63501, 24 h
Procedure, shortened: (§2)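 Broth microdilution MIC. Mid-log bacteria in MHB or TSB diluted 1000-fold, inoculated at 10^5 CFU/mL. Compounds added from DMSO stocks; final DMSO at most 0.05%. Incubation 24 h at 37 °C. Growth read as absorbance at 630 nm. MIC taken as the lowest concentration giving complete growth inhibition. Three independent experiments.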

Staphylococcus aureus [2] = test: Antibacterial activity against methicillin-resistant Staphylococcus aureus ATCC 43300 measured after 24 hrs by ELISA; type: functional; settings: ATCC 43300, 24 h; procedure, shortened: as §1
SGC-7901 = test: Cytotoxicity against human SGC7901 cells measured after 48 hrs by CCK8 assay; type: functional, cell-based; settings: SGC-7901, 48 h
Procedure, shortened: (§3)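 Cells kept in DMEM with 10% FBS and penicillin-streptomycin at 37 °C, 5% CO2. About 1×10^4 cells per well attached for 24 h, then exposed for 48 h to 0.3, 1, 3, 10, 30 and 100 µmol/L of compound, in triplicate wells. CCK-8 added for 3 h, OD read at 450 nm. IC50 is the concentration inhibiting growth by 50%.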

Staphylococcus aureus [3] = test: Antibacterial activity against methicillin-resistant Staphylococcus aureus ATCC 33591 measured after 24 hrs by ELISA; type: functional; settings: ATCC 33591, 24 h; procedure, shortened: as §1
Staphylococcus aureus [4] = test: Antibacterial activity against Staphylococcus aureus CMCC 25923 assessed as ratio of MIC after and before 16 passages at sub-MIC; type: functional
Procedure, shortened: (§4)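 Resistance by serial passage. After an initial broth-dilution MIC, bacteria grown at MIC/2 were transferred to a fresh MIC assay every 22 h incubation, repeatedly. Norfloxacin was the comparator antibiotic. MIC was tracked against passage day.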

[5] = Selectivity index, ratio of IC50 for HEK293T cells to MIC for Pseudomonas aeruginosa CMCC 27853; type: toxicity; settings: human, read-out: Selectivity Index
[6] = Selectivity index, ratio of IC50 for HEK293T cells to MIC for multidrug-resistant Escherichia coli ATCC BAA-196; type: toxicity; settings: human, read-out: Selectivity Index
[7] = Selectivity index, ratio of IC50 for HEK293T cells to MIC for multidrug-resistant Pseudomonas aeruginosa ATCC BAA-2111; type: toxicity; settings: human, read-out: Selectivity Index
Pseudomonas aeruginosa [8] = test: Antibacterial activity against Pseudomonas aeruginosa CMCC 27853 measured after 24 hrs by ELISA; type: functional; settings: CMCC 27853, 24 h; procedure, shortened: as §2
Enterococcus faecalis = test: Antibacterial activity against Enterococcus faecalis CMCC 29212 measured after 24 hrs by ELISA; type: functional; settings: CMCC 29212, 24 h; procedure, shortened: as §2
Streptococcus pyogenes = test: Antibacterial activity against Streptococcus pyogenes CMCC 32067 measured after 24 hrs by ELISA; type: functional; settings: CMCC 32067, 24 h; procedure, shortened: as §2
[9] = Selectivity index, ratio of IC50 for HEK293T cells to MIC for Streptococcus pyogenes CMCC 32067; type: toxicity; settings: human, read-out: Selectivity Index
HEK-293T = test: Cytotoxicity against HEK293T cells measured after 48 hrs by CCK8 assay; type: cell-based; settings: Homo sapiens; procedure, shortened: as §3
[10] = Selectivity index, ratio of IC50 for HEK293T cells to MIC for Streptococcus pneumoniae CMCC 31968; type: toxicity; settings: human, read-out: Selectivity Index
Escherichia coli [11] = test: Antibacterial activity against multidrug-resistant Escherichia coli ATCC BAA-196 measured after 24 hrs by ELISA; type: functional; settings: ATCC BAA-196, 24 h; procedure, shortened: as §1
Escherichia coli [12] = test: Antibacterial activity against Escherichia coli CMCC 25922 measured after 24 hrs by ELISA; type: functional; settings: CMCC 25922, 24 h; procedure, shortened: as §2
[13] = Selectivity index, ratio of IC50 for HEK293T cells to MIC for methicillin-resistant Staphylococcus aureus ATCC 33591; type: toxicity; settings: human, read-out: Selectivity Index
[14] = Selectivity index, ratio of IC50 for HEK293T cells to MIC for Staphylococcus aureus CMCC(B) 26003; type: toxicity; settings: human, read-out: Selectivity Index
[15] = Selectivity index, ratio of IC50 for HEK293T cells to MIC for Pseudomonas aeruginosa CMCC 10104; type: toxicity; settings: human, read-out: Selectivity Index
Escherichia coli [16] = test: Antibacterial activity against Escherichia coli CMCC 44568 assessed as ratio of MIC after and before 16 passages at sub-MIC; type: functional; procedure, shortened: as §4
Escherichia coli [17] = test: Antibacterial activity against Escherichia coli CMCC 44568 measured after 24 hrs by ELISA; type: functional; settings: CMCC 44568, 24 h; procedure, shortened: as §2
[18] = Selectivity index, ratio of IC50 for HEK293T cells to MIC for Bacillus subtilis CMCC 63501; type: toxicity; settings: human, read-out: Selectivity Index
Pseudomonas aeruginosa [19] = test: Antibacterial activity against Pseudomonas aeruginosa CMCC 10104 measured after 24 hrs by ELISA; type: functional; settings: CMCC 10104, 24 h; procedure, shortened: as §2
[20] = Selectivity index, ratio of IC50 for HEK293T cells to MIC for Escherichia coli CMCC 25922; type: toxicity; settings: human, read-out: Selectivity Index
Staphylococcus aureus [21] = test: Antibacterial activity against Staphylococcus aureus CMCC(B) 26003 measured after 24 hrs by ELISA; type: functional; settings: CMCC(B) 26003, 24 h; procedure, shortened: as §2
[22] = Selectivity index, ratio of IC50 for HEK293T cells to MIC for Enterococcus faecalis CMCC 29212; type: toxicity; settings: human, read-out: Selectivity Index
[23] = Selectivity index, ratio of IC50 for HEK293T cells to MIC for Staphylococcus aureus CMCC 25923; type: toxicity; settings: human, read-out: Selectivity Index
Staphylococcus aureus [24] = test: Antibacterial activity against Staphylococcus aureus CMCC 25923 measured after 24 hrs by ELISA; type: functional; settings: CMCC 25923, 24 h; procedure, shortened: as §2
[25] = Selectivity index, ratio of IC50 for HEK293T cells to MIC for methicillin-resistant Staphylococcus aureus ATCC 43300; type: toxicity; settings: human, read-out: Selectivity Index
Streptococcus pneumoniae = test: Antibacterial activity against Streptococcus pneumoniae CMCC 31968 measured after 24 hrs by ELISA; type: functional; settings: CMCC 31968, 24 h
[26] = Cytotoxicity against human A590 cells measured after 48 hrs by CCK8 assay; type: functional, cell-based; procedure, shortened: as §3
[27] = Selectivity index, ratio of IC50 for HEK293T cells to MIC for Escherichia coli CMCC 44568; type: toxicity; settings: human, read-out: Selectivity Index

Compound | MIC (Pseudomonas aeruginosa [1]) [µM] | MIC (Bacillus subtilis) [µM] | MIC (Staphylococcus aureus [2]) [µM] | MIC (Staphylococcus aureus [3]) [µM] | Ratio (Staphylococcus aureus [4]) | MIC (Pseudomonas aeruginosa [8]) [µM] | MIC (Enterococcus faecalis) [µM] | MIC (Streptococcus pyogenes) [µM] | MIC (Escherichia coli [11]) [µM] | MIC (Escherichia coli [12]) [µM] | Ratio (Escherichia coli [16]) | MIC (Escherichia coli [17]) [µM] | MIC (Pseudomonas aeruginosa [19]) [µM] | MIC (Staphylococcus aureus [21]) [µM] | MIC (Staphylococcus aureus [24]) [µM] | MIC (Streptococcus pneumoniae) [µM] | further results
C/C(=N/NC(=N)N)c1cn(S(=O)(=O)c2ccc(C)cc2)c2ccc(Br)cc12 | > 71.6 | 4.47 (≈ 2 µg/mL) | 1.12 (≈ 0.502 µg/mL) | 2.24 (≈ 1 µg/mL) | 0 | > 286 | 8.94 (≈ 4.01 µg/mL) | 286 (≈ 128 µg/mL) | 0.56 (≈ 0.251 µg/mL) | 286 (≈ 128 µg/mL) | 0 | 1.12 (≈ 0.502 µg/mL) | > 286 | 4.47 (≈ 2 µg/mL) | 2.24 (≈ 1 µg/mL) | 2.24 (≈ 1 µg/mL) | IC50 (SGC-7901): 1.51 µM; selectivity ratio [5]: < 0.2; selectivity ratio [6]: 101; selectivity ratio [7]: < 0.79; selectivity ratio [9]: 0.2; IC50 (HEK-293T): 56.4 µM; selectivity ratio [10]: 25.2; selectivity ratio [13]: 25.2; selectivity ratio [14]: 12.6; selectivity ratio [15]: < 0.2; selectivity ratio [18]: 12.6; selectivity ratio [20]: 0.2; selectivity ratio [22]: 6.31; selectivity ratio [23]: 25.2; selectivity ratio [25]: 50.4; IC50 [26]: 4.44 µM; selectivity ratio [27]: 50.4
CCn1cc(C(=O)O)c(=O)c2cc(F)c(N3CCNCC3)cc21 [NORFLOXACIN] | 3.13 (≈ 1 µg/mL) | 6.27 (≈ 2 µg/mL) | 1.57 (≈ 0.501 µg/mL) | 0.78 (≈ 0.249 µg/mL) | 32 | 6.27 (≈ 2 µg/mL) | 3.13 (≈ 1 µg/mL) | > 401 | 1.57 (≈ 0.501 µg/mL) | 0.39 (≈ 0.125 µg/mL) | 16 | 0.39 (≈ 0.125 µg/mL) | 12.5 (≈ 4 µg/mL) | 0.39 (≈ 0.125 µg/mL) | 0.39 (≈ 0.125 µg/mL) | > 401 | 
